Measured values: publication PMC10674630 (Diabetes, Metabolic Syndrome and Obesity, 2023)
In brackets after ≈: the same amount, converted by molar mass. Entries after “also recorded” stand apart in the source; their conditions may differ. Read-outs that look alike come from different tables or passages of the source. *1 amine or outer side, *2 acyl side, *3 side chain or, on linkers, in order; H or OH if unused. Where a SMILES comes first, the peptide text is derived from it. Bridges are numbered along the chain shown (N, C = ends). [ ]: non-standard residue; d: D form. X1 = CC(C)CCCCCCCCC[C@H](CC(=O)[*:1])O[*:2]

Columns and labels:
ATCC 25923 [1] = assay: Microbroth dilution MIC, ATCC 25923; format: cell-based, S. aureus; details: triplicate
Procedure, shortened: (§1)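 Surfactin was dissolved in sterile distilled water and tested by broth microdilution in MH broth. Strains were a reference strain and MALDI-TOF-identified clinical isolates from diabetic foot ulcers. MIC was the lowest concentration without visible growth. For MBC, 10 µL from clear wells was plated on MH agar for 24 h at 37 °C, and MBC was the lowest concentration giving no colonies. Tests were run in triplicate.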

sortaseA = details: S. aureus; cited from earlier work
SA 452 biofilm formation = assay: Biofilm inhibition assay; format: cell-based, S. aureus
Procedure, shortened: (§2)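 Overnight cultures were diluted in TSB containing serial surfactin dilutions (1/64×MIC to 2×MIC) to 1×10^6 CFU/mL and grown in triplicate wells for 24 h at 37 °C. Wells were washed three times with PBS and stained with 0.5% crystal violet for 20 min. After air-drying, stain was solubilised in 95% ethanol for 20 min at room temperature and OD570 was read.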

[2] = test system: S. aureus biofilm formation; assay: Biofilm inhibition assay; format: cell-based
Procedure, shortened: as §2

SA 095 = assay: Microbroth dilution MIC, SA 095; format: cell-based, S. aureus; details: SA 095 (non-MDR), triplicate
Procedure, shortened: as §1

[3] = test system: S. aureus (ATCC 25923 and MRSA SA 452); assay: Mutant prevention / resistance selection, both strains; format: cell-based; details: S. aureus
Procedure, shortened: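 Strains were grown 24 h in MH broth, centrifuged at 4000×g for 10 min and resuspended to 1×1010 CFU/mL. […] MPC was the lowest concentration preventing colonies. MPC/MIC ratio defined the mutant selection window.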

ATCC 25923 [4] = assay: Transmission electron microscopy; format: cell-based, S. aureus; details: 5×MIC, 1 h, control 0.05% DMSO
ATCC 25923 [5] = test system: ATCC 25923
SA 452 [6] = test system: SA 452
ATCC 25923 [7] = assay: Bacterial growth curves, ATCC 25923; format: cell-based, S. aureus
Procedure, shortened: (§3)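 Cultures of ATCC 25923 and a clinical MRSA strain were diluted to 1×10^6 CFU/mL in MH broth with surfactin at 0, 1/2×MIC, MIC or 2×MIC, with an MH broth-only negative control. Tubes were shaken at 200 rpm and 35 °C for 24 h. OD600 was read at 0, 4, 8, 12 and 24 h. Runs were done in triplicate.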

Gram-negative bacteria = assay: Efficacy against Gram-negative bacteria; format: cell-based; details: data not shown
SA 326 = assay: Microbroth dilution MIC, SA 326; format: cell-based, S. aureus; details: SA 326 (MRSA), triplicate
Procedure, shortened: as §1

SA 366 = assay: Microbroth dilution MIC, SA 366; format: cell-based, S. aureus; details: SA 366 (MDR), triplicate
Procedure, shortened: as §1

icaD = details: cited from earlier work
SA 452 [8] = assay: Bacterial growth curves, SA 452; format: cell-based, S. aureus; details: for Growth inhibition: 24-h exposure, 0, 1/2×MIC, MIC, 2×MIC
Procedure, shortened: as §3

penicillinase = assay: Penicillinase inhibition assay; format: biochemical
Procedure, shortened: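 Penicillin K (10,000 U/mL) added at 2:1 to mixture, 1 h at 37 °C. Then 0.01 mol/L iodine for 15 min, back-titrated with 0.01 mol/L Na2S2O3 to colourless, starch indicator near endpoint. Thiosulfate consumed is inversely related to enzyme activity.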

fnbA = details: S. aureus; cited from earlier work
[9] = test system: standard and clinical strains of Staphylococcus aureus; assay: MIC and MBC by microbroth dilution, all selected strains; format: cell-based
Procedure, shortened: as §1

fnbB = details: S. aureus; cited from earlier work
SA 452 [10] = assay: Microbroth dilution MIC, SA 452; format: cell-based, S. aureus; details: SA 452 (MRSA), triplicate
Procedure, shortened: as §1

S. aureus biofilm = details: ref 28 (Liu et al), cited from earlier work
icaA = details: cited from earlier work
human red blood cells = assay: Human red blood cells hemolysis assay; format: cell-based; details: 1 h, 37 °C
Procedure, shortened: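 Whole blood from healthy human volunteers was spun at 1000×g for 5 min, and the RBCs were washed three times in PBS and resuspended in PBS. RBC suspension was mixed 1:1 with serial surfactin dilutions and incubated 1 h at 37 °C, then supernatant A570 was read. Hemolysis % was scaled between 0.1% DMSO (negative) and 0.1% Triton X-100 (positive).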

[11] = test system: ATCC 25923 biofilm formation; assay: Biofilm inhibition assay; format: cell-based, S. aureus
Procedure, shortened: as §2

[12] = 1.5 mg/mL, ref 39 (Englerová et al)

Compound: CC(C)CCCCCCCCC[C@@H]1CC(=O)N[C@@H](CCC(=O)O)C(=O)N[C@@H](CC(C)C)C(=O)N[C@H](CC(C)C)C(=O)N[C@@H](C(C)C)C(=O)N[C@@H](CC(=O)O)C(=O)N[C@H](CC(C)C)C(=O)N[C@@H](CC(C)C)C(=O)O1 [Surfactin, surfactin] (EL[dL]VD[dL]L; linker N-C via X1 (inferred))
- MIC (ATCC 25923 [1]): 512 µg/mL (≈ 494 µM)
- Expression of sortaseA (in words) (sortaseA): inhibit the expression
- MRSA biofilm inhibition at 2×MIC (in words) (SA 452 biofilm formation; MRSA, 2×MIC): almost completely inhibited
- Biofilm inhibition, dose dependence (SA 452 biofilm formation; SA 452, 1/64×MIC to 2×MIC): dose-dependent inhibitory effect
- Inhibition of biofilm formation (SA 452 biofilm formation; SA 452, 2×MIC, crystal violet, 24 h, 37°C): more than 95%
- Concentration from which biofilm inhibition starts (SA 452 biofilm formation; SA 452, crystal violet, OD570, 24 h, 37°C, TSB): 1/16
- Biofilm inhibition at 1/16×MIC (in words) ([2]; 1/16×MIC): significantly inhibited
- Biofilm inhibition (in words) ([2]; S. aureus): significantly prevented the S. aureus biofilm formation; also recorded: dose-dependent inhibitory effect on S. aureus biofilm formation; also recorded: significantly reducing biofilm production
- MIC (SA 095): 512 µg/mL (≈ 494 µM)
- In vitro resistance development [3]: In vitro resistance was not readily produced
- Cell structure by TEM (ATCC 25923 [4]): damaged structure, leading to cell lysis and death; also recorded: irregular and collapsed surfaces, content leakage, and cell death
- FICI (ATCC 25923 [5]; surfactin with ampicillin): 0.5
- Fold Change (ATCC 25923 [5]; surfactin with ciprofloxacin): 2
- Fold Change (ATCC 25923 [5]; surfactin with erythromycin): 8
- FICI (ATCC 25923 [5]; surfactin with oxacillin): 0.25
- Fold Change (ATCC 25923 [5]; surfactin with oxacillin): 8
- FICI (ATCC 25923 [5]; surfactin with tetracycline): 0.188
- Fold Change (ATCC 25923 [5]; surfactin with tetracycline): 8
- FICI (SA 452 [6]; surfactin with ampicillin): 0.133
- Fold Change (SA 452 [6]; surfactin with ampicillin): 8
- FICI (SA 452 [6]; surfactin with ciprofloxacin): 2
- FICI (SA 452 [6]; surfactin with erythromycin): 2
- FICI (SA 452 [6]; surfactin with gentamicin): 0.25
- Fold Change (SA 452 [6]; surfactin with gentamicin): 8
- FICI (SA 452 [6]; surfactin with oxacillin): 0.156
- Fold Change (SA 452 [6]; surfactin with oxacillin): 8
- FICI (SA 452 [6]; surfactin with tetracycline): 0.133
- Fold Change (SA 452 [6]; surfactin with tetracycline): 8
- Growth inhibition (ATCC 25923 [7]; 24-h exposure, 0, 1/2×MIC, MIC, 2×MIC, OD600): inhibited the growth of ATCC 25923 and SA 452 in a dose-dependent manner
- Growth inhibition at MIC and 2×MIC (ATCC 25923 [7]; MIC and 2×MIC): almost completely inhibited
- Growth reduction at half the MIC (ATCC 25923 [7]; from 4 h, 1/2×MIC): significantly reduced from 4 h
- Efficacy against Gram-negative bacteria relative to Gram-positive (Gram-negative bacteria): less than that of Gram-positive bacteria
- MIC (SA 326): 1024 µg/mL (≈ 988 µM)
- MIC (SA 366): 512 µg/mL (≈ 494 µM)
- Downregulation of icaD expression (icaD; [12]): 1.85 fold
- Expression of icaD (in words) (icaD; 2×MIC, ref 28 (Liu et al)): significantly reduced the expression
- Growth inhibition (SA 452 [8]; OD600): inhibited the growth of ATCC 25923 and SA 452 in a dose-dependent manner
- Growth inhibition (SA 452 [8]; OD600, listed as surfactin): inhibited the growth of both ATCC 25923 and SA 452 in a dose-dependent manner
- Growth inhibition at MIC and 2×MIC (SA 452 [8]; MIC and 2×MIC): almost completely inhibited
- Growth reduction at half the MIC (SA 452 [8]; from 4 h, 1/2×MIC): significantly reduced from 4 h
- Volume of Na2S2O3 consumed (penicillinase inhibition) (penicillinase; […], 10,000 U/mL penicillinase, 18 h, 35 °C, penicillinase-only control 0.5 mL): 2.25 mL
- Penicillinase inhibition (in words) (penicillinase; iodometry): directly inhibited penicillinase activity, but not as much as the clavulanate potassium; also recorded: significantly reduced penicillinase activity
- Expression of fnbA (in words) (fnbA): inhibit the expression
- Antibacterial activity (in words) ([9]; S. aureus from DFUs (non-MDR, MDR, MRSA) and ATCC 25923): antibacterial and bactericidal activity against S. aureus strains; also recorded: effectively inhibited the growth of S. aureus
- Difference in MICs between strains with different resistance patterns ([9]; non-MDR, MDR, MRSA, ATCC 25923): no significant difference in MICs
- Expression of fnbB (in words) (fnbB): inhibit the expression
- MIC (SA 452 [10]): 512 µg/mL (≈ 494 µM)
- Biofilm removal rate (S. aureus biofilm; 0.2% surfactin, 4 h): 80%
- Reduction of biofilm production (S. aureus biofilm; one-quarter MIC, S. aureus): 60%
- Downregulation of icaA expression (icaA; [12]): 2.82 fold
- Expression of icaA (in words) (icaA; 2×MIC, ref 28 (Liu et al)): significantly reduced the expression
- Hemolysis at 16×MIC (human red blood cells; 16×MIC, human RBC): > 5%
- Hemolysis below 16×MIC (human red blood cells; all concentrations less than 16×MIC, human RBC): no hemolysis was observed
- Concentration at which hemolytic activity (hemolysis > 5%) occurred (human red blood cells; human RBC in PBS, A570, Triton X-100 positive control): 16 ×MIC
- Cytotoxicity to RBCs (in words) (human red blood cells; human RBC): limited toxicity on human red blood cells; also recorded: extremely low cytotoxicity to RBCs; also recorded: very low cytotoxicity to erythrocytes
- Biofilm inhibition, dose dependence ([11]; 1/64×MIC to 2×MIC): dose-dependent inhibitory effect
- Inhibition of biofilm formation ([11]; 2×MIC, crystal violet, 24 h, 37°C): 80%
- Concentration from which biofilm inhibition starts ([11]; crystal violet, OD570, 24 h, 37°C, TSB): 1/16
